Assay results taken from ChEMBL document CHEMBL1135475, “One-pot synthesis of benzo[b]furan and indole inhibitors of tubulin polymerization” (J Med Chem, 2002).

Experiments:
Tubulin (Bos taurus) = Tubulin (Bos taurus) (UniProt Q6B856+Q862L2+Q862F3); experiment: Percent inhibition of 5 uM of [3H]colchicine binding to 1 uM of tubulin by 5 uM of compound after a 10 minute incubation at 37 degrees C; assay type: protein assay
Method in brief: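 Tubulin purified to electrophoretic homogeneity from bovine brain, used at 1.0 µM with [3H]colchicine and inhibitor both at 5.0 µM. […] At least two independent experiments per compound.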

Tubulin = Tubulin (Bos taurus, UniProt Q6B856+Q862L2+Q862F3); experiment: Inhibition of tubulin (10 uM) polymerization, after a 20 min incubation at 30 degrees Centigrade; assay type: functional

Structure (SMILES)	inhibition (Tubulin (Bos taurus))	IC50 (Tubulin)
COc1ccc(-c2oc3cc(OC)ccc3c2C(=O)c2cc(OC)c(OC)c(OC)c2)cc1	77%	–
COc1ccc(-c2oc3cc(OC)ccc3c2-c2cc(OC)c(OC)c(OC)c2)cc1	–	> 40 µM
COc1ccc2c(C(=O)c3cc(OC)c(OC)c(OC)c3)c(-c3ccc(OC)c(O)c3)sc2c1	21%	–
